Structures can show the parent of a compound that is named as a salt. Marks after values point to notes of the source that are not given here.
Tests used:
[1] = target: human TRPA1 (Homo sapiens, UniProt O75762); assay: Fluo4 [Ca2+]i assay in HEK-A1 cells; type: cell-based; conditions: for nH (Hill coefficient): HEK-A1 cells
[2] = system: HEK293 cells; assay: Fluo4 [Ca2+]i assay in parental HEK293 cells; type: cell-based; conditions: 300 µM
In short: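 Wild-type HEK293 cells in DMEM (4.5 mg/ml glucose, 10% heat-inactivated FBS, penicillin/streptomycin), plated on polyornithine-treated wells for 14–18 hrs. Loaded with Fluo4-AM (2 µM, 60 min, 37°C) in ECS with 2 mM probenecid, then washed. Test compound was given robotically at 300 µM final. Fluorescence was read on a plate reader at ex 494/em 525 nm, 0.67 Hz, 20–25°C.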

[3] = target: T1, human TRPA1 endogenously expressed in WI-38 fibroblasts (Homo sapiens, UniProt O75762); assay: Fluo4 [Ca2+]i assay in WI-38 fibroblasts; type: cell-based; conditions: for agonist effect on Fluo4 fluorescence ([Ca2+]i) in WI-38 cells: 300 µM; for effect of antagonist on response to AITC / effect of antagonist preincubation on response to FFA: antagonist 20 µM; for effect of antagonist on response to AITC: AITC 33 µM; for effect of antagonist preincubation on response to FFA: FFA 33 µM; for antagonist effect on the response induced by FFA or AITC: 100 µM added 2 min before the agonist, data not shown
[4] = target: rat TRPA1 (Rattus norvegicus, UniProt Q6RI86); assay: Two-electrode voltage clamp of Xenopus oocytes expressing rat TRPA1; type: cell-based; conditions: for effect on current in TRPA1-expressing oocytes: 300 µM; for current evoked by agonist alone, % of that evoked by 30 µM FFA: 3 µM agonist alone; for interaction with AITC, CA, or cold on channel activation: 30 µM fenamate with 3 µM AITC or CA, or 14°C; for EC50: nominally Ca2+-free bath
[5] = target: human TRPA1 Cys621Ser, Cys641Ser and Cys665Ser triple mutant (Homo sapiens, UniProt O75762, C621S/C641S/C665S); assay: Currents of human TRPA1 triple cysteine mutant; type: cell-based; conditions: HH, unpublished results
[6] = system: TRPA1 channels heterologously expressed in mammalian cells and Xenopus oocytes; conditions: read-out: EC50 reported in the literature; as low as; cited from earlier work
[7] = target: T1, human TRPA1 endogenously expressed in WI-38 fibroblasts; assay: Whole-cell recordings of WI-38 cells; type: cell-based; conditions: ruthenium red 30 µM in the bath
In short: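 WI-38 cells grown in MEM with 10% heat-inactivated FBS and penicillin/streptomycin at 37°C, 5% CO₂. Cells were detached with 0.05% trypsin plus 0.53 mM EDTA in Ca²⁺/Mg²⁺-free HBSS for 5–10 min, held at 37°C, then settled on polyornithine-coated coverslips for 3–5 min before perfusion. Whole-cell voltage clamp was sampled at 5 kHz, with 100 ms ramps from −100 to +100 mV (holding −60 mV) applied every 0.5 s.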

Chain of rat TRPA1 (Q6RI86 whole entry): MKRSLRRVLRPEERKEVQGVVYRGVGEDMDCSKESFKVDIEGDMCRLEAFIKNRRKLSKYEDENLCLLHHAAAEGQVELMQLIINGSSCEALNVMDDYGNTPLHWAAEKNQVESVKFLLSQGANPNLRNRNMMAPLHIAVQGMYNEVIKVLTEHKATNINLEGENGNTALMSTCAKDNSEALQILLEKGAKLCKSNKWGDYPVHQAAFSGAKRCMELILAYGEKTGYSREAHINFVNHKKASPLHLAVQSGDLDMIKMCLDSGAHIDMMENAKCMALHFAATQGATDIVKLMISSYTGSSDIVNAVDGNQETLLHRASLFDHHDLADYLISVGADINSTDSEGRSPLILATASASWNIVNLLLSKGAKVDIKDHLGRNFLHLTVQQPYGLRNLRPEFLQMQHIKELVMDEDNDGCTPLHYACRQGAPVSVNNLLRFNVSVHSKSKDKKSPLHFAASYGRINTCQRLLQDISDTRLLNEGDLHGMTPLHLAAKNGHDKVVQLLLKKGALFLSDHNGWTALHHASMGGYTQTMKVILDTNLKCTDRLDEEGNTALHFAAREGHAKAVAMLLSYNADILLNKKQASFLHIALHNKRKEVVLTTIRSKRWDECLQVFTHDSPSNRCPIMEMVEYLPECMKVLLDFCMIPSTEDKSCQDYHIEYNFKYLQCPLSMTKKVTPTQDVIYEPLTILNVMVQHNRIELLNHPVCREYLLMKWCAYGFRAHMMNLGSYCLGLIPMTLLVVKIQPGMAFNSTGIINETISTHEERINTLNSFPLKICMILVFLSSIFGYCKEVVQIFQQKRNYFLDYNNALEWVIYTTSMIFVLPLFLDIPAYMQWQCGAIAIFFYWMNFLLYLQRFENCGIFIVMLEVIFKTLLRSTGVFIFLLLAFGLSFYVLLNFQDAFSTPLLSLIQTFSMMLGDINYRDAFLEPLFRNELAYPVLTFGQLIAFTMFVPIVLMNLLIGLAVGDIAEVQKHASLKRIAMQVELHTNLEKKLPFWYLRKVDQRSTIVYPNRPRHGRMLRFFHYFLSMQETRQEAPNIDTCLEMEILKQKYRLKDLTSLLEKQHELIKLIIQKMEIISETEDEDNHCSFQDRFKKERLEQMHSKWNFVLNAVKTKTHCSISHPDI
T1 sequence (O75762 whole entry): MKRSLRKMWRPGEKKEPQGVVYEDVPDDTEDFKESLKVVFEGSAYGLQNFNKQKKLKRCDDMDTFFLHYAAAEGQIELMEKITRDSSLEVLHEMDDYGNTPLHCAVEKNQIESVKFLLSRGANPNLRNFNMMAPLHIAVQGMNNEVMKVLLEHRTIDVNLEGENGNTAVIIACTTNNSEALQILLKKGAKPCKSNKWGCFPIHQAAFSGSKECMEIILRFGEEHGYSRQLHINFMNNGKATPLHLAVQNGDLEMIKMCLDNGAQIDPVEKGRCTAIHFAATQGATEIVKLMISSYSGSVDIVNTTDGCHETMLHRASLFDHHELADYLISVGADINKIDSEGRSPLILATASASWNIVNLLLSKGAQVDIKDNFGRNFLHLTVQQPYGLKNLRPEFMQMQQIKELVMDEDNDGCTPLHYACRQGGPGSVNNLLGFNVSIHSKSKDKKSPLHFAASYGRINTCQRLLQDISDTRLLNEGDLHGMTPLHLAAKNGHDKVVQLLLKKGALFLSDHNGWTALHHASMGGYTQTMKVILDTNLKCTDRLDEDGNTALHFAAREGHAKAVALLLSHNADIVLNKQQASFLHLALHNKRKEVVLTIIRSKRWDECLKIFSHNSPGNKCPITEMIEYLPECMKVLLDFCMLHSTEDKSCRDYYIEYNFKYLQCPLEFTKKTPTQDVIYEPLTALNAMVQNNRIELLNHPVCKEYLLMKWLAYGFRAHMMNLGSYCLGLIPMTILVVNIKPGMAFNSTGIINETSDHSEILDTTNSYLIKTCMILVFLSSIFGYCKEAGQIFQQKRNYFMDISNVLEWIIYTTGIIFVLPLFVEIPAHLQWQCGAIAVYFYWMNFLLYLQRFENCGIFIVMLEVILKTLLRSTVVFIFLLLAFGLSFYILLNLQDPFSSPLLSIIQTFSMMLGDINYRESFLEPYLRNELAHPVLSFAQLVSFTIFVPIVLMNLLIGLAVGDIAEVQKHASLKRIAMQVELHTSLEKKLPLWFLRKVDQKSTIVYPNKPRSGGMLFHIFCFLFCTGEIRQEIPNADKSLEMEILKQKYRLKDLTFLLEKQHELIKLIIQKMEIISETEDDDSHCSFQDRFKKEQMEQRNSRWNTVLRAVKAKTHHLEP
Chain of human TRPA1 (O75762 whole entry): as above
Chain of human TRPA1 Cys621Ser, Cys641Ser and Cys665Ser triple mutant (O75762 whole entry C621S/C641S/C665S): as the sequence (O75762 whole entry) above, with C621S, C641S, C665S counted along it

Structure (SMILES) | effect on Fluo4 fluorescence in HEK293 cells [2] | EC50 [3] [µM] | agonist effect on Fluo4 fluorescence ([Ca2+]i) in WI-38 cells [3] | nH (Hill coefficient) ([3]; WI-38 cells) | effect on current in TRPA1-expressing oocytes [4] | further results
CC(C(=O)O)c1ccc(-c2ccccc2)c(F)c1 (racemic) [flurbiprofen, (±)-flurbiprofen] | little effect | 342 ± 6 | increased the Fluo4 fluorescence | 1.5 ± 0.1 | caused current increases | EC50 [1]: 310 ± 66 µM; nH (Hill coefficient) [1]: 2.0 ± 0.3
NCCOB(c1ccccc1)c1ccccc1 [2APB, 2-aminoethoxydiphenyl borate] | – | – | – | – | – | concentration-response curve in triple cysteine mutant [5]: right-shifted
C=CCN=C=S [AITC, allyl isothiocyanate] | – | – | rapid fluorescence increase | 1.0 ± 0.1 | – | nH (Hill coefficient) [1]: 0.8 ± 0.1; EC50 [6]: 5 µM; current evoked by agonist alone, % of that evoked by 30 µM FFA ([4]; +100 mV): 45 ± 14%; current evoked by agonist alone, % of that evoked by 30 µM FFA ([4]; −100 mV): 51 ± 10%
CC(=C\c1ccc(Cl)cc1)/C(C)=N/O [AP-18] | – | – | – | – | – | effect of antagonist on response to AITC [3]: blocked; effect of antagonist preincubation on response to FFA [3]: inhibited
O=C/C=C/c1ccccc1 [CA, cinnamaldehyde] | – | 400 ± 41 | rapid fluorescence increase | 0.9 ± 0.1 | – | EC50 [6]: 6.5 µM; current evoked by agonist alone, % of that evoked by 30 µM FFA ([4]; +100 mV): 44 ± 16%; current evoked by agonist alone, % of that evoked by 30 µM FFA ([4]; −100 mV): 45 ± 8%
CC(C)c1ccc(NC(=O)Cn2cnc3c2c(=O)n(C)c(=O)n3C)cc1 [HC-030031] | – | – | – | – | – | effect of antagonist on response to AITC [3]: blocked; effect of antagonist preincubation on response to FFA [3]: inhibited
Cc1cccc(Nc2ccccc2C(=O)O)c1C [MFA, mefenamic acid] | little effect | – | increased the Fluo4 fluorescence | 1.5 ± 0.2 | – | interaction with AITC, CA, or cold on channel activation [4]: positive synergistic effects
O=C(O)c1cccnc1Nc1cccc(C(F)(F)F)c1 [NFA, niflumic acid] | little effect | 28 ± 3 | increased the Fluo4 fluorescence | 1.4 ± 0.2 | – | threshold of activation [4]: 10 to 30 µM; interaction with AITC, CA, or cold on channel activation [4]: positive synergistic effects; Hill co-efficient at +100 mV ([4]; +100 mV): 2.6 ± 0.3; EC50 ([4]; EC50 for current activation at +100 mV, +100 mV): 240 ± 12 µM; EC50 ([4]; EC50 for current activation at −100 mV, −100 mV): 540 ± 27 µM; Hill co-efficient at −100 mV ([4]; −100 mV): 2.1 ± 0.2
CC(=O)Oc1ccccc1C(=O)O [acetylsalicylic acid, Acetylsalicylic acid] | – | – | did not act as agonists | – | – | –
C=CC=O [acrolein] | – | – | rapid fluorescence increase | 1.0 ± 0.1 | – | EC50 [6]: 0.8 µM
O=C(O)Cc1ccccc1Nc1c(Cl)cccc1Cl [diclofenac, Diclofenac sodium salt] | little effect | – | increased the Fluo4 fluorescence | 1.3 ± 0.2 | caused current increases | –
CC(C)Cc1ccc([C@H](C)C(=O)O)cc1 [ibuprofen, (S)-(+)-ibuprofen] | – | – | did not act as agonists | – | – | –
COc1ccc2c(c1)c(CC(=O)O)c(C)n2C(=O)c1ccc(Cl)cc1 [indomethacin] | little effect | 470 ± 54 | increased the Fluo4 fluorescence | – | caused current increases | nH (Hill coefficient), fixed to make the fit ([3]; WI-38 cells, nH was fixed to 1.5): 1.5 ^b
CC(C(=O)O)c1cccc(C(=O)c2ccccc2)c1 (stereo not drawn) [ketoprofen, Ketoprofen] | little effect | > 500 | increased the Fluo4 fluorescence | – | very weak activator | –
O=C(c1ccccc1)c1ccc2n1CCC2C(=O)O (stereo not drawn) [ketorolac, ketorolac tromethamine salt] | – | – | fail to activate | – | did not have an effect | antagonist effect on the response induced by FFA or AITC [3]: do not act as antagonists
CC1CCC(C(C)C)C(O)C1 (stereo not drawn) [menthol] | – | – | – | – | – | concentration-response curve in triple cysteine mutant [5]: right-shifted
COc1ccc2cc([C@H](C)C(=O)O)ccc2c1 [naproxen, (S)-naproxen] | – | – | fail to activate | – | did not have an effect | antagonist effect on the response induced by FFA or AITC [3]: do not act as antagonists
COC(=O)C1=C(C)NC(C)=C(C(=O)OC)C1c1ccccc1[N+](=O)[O-] [nifedipine] | – | 157 ± 8 | rapid fluorescence increase | 1.1 ± 0.1 | – | EC50 [1]: 140 ± 23 µM; nH (Hill coefficient) [1]: 1.0 ± 0.1; EC50 [6]: 0.4 µM
N.N.N.N.N.N.N.N.N.N.N.N.N.N.[Cl-].[Cl-].[Cl-].[Cl-].[Cl-].[Cl-].[O-2].[O-2].[Ru+3].[Ru+3].[Ru+4] [ruthenium red] | – | – | – | – | – | effect on FFA-induced whole-cell currents [7]: completely abolished; effect of antagonist on response to AITC [3]: blocked; IC50 ([3]; read-out: IC50 for inhibition of the response to FFA, curve not shown): 2.1 µM

— publication PMC2828537 (Pflugers Archiv : European journal of physiology, 2009)
